The source of these data is ChEMBL document CHEMBL1148711, “Naphthalen-1-yl-(4-pentyloxynaphthalen-1-yl)methanone: a potent, orally bioavailable human CB1/CB2 dual agonist with antihyperalgesic properties and restricted central nervous system penetration” (J Med Chem, 2007).

Series [1] concerns the target Cannabinoid receptor 1 (Homo sapiens, UniProt P21554). Put plainly: Displacement of [3H]CP-55940 from human CB1 receptor expressed in HEK293 cells. It is filed as cell-based. (In general: Loss of bound radioactivity is the signal in a displacement assay; it reports binding, not function.)
The target of series [2] is T1, Cannabinoid receptor 2 (Homo sapiens, UniProt P34972). In words: Displacement of [3H]CP-55940 human CB2 receptor expressed in CHOK1 cells. It is filed as cell-based, CHO-K1. In outline: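 Human CB2 expressed in CHO cells. Values are the mean ± SEM of at least three determinations, derived by logistic curve fitting.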
In series [3] the target is T1, Cannabinoid receptor 2. In words: Agonist activity at human CB2 receptor expressed in CHOK1 cells assessed as reversal of forskolin-evoked cAMP accumulation relative to CP-55940. It is filed as functional, cell-based. As to conditions: CHO-K1. In outline: (§1)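 CHO cells expressing human CB2 were stimulated with forskolin, and agonist reversal of cyclic AMP accumulation was measured. Potency is given as mean ± SEM of 3–13 independent measurements. Emax is the maximal reversal, expressed as a percentage of the value obtained with a reference agonist.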
For orientation: cAMP levels reflect the balance of adenylyl cyclase and phosphodiesterase activity.

Series [4] is filed under the species Rattus norvegicus. Put plainly: Antihyperalgesic activity in rat assessed as reversal of hyperalgesia. It is filed as functional. In outline: (§2)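 Rat model of neuropathic mechanical hyperalgesia with oral dosing. Read-out was paw withdrawal threshold of the ipsilateral paw, followed from 1 h after dosing, with 12 animals per group, as mean ± SEM. Groups were compared with vehicle by ANOVA and Tukey's HSD.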

In series [5] the target is Cytochrome P450 2E1 (Homo sapiens, UniProt P05181). In words: Inhibition of CYP2E1 in human liver microsomes. It is filed as ADME, Microsome.
For series [6], the target named is Cytochrome P450 3A4 (Homo sapiens, UniProt P08684). Put plainly: Inhibition of CYP3A4 in human liver microsomes. It is filed as ADME, Microsome.
A short description of series [7]: Plasma protein binding. It is filed as ADME, cell-free. The conditions noted are these: human, read-out: PPB.
A short description of series [8]: Partition coefficient, log P of the compound. Type of series: physicochemical. As to conditions: octanol/water.
A short description of series [9]: Cmax in Wistar rat at 3 mg/kg, po after 1 hr. It is filed as ADME, organism-based. Set-up: dose 3 mg/kg, route oral. The conditions noted are these: in vivo. In outline: (§3)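 Single oral dose of 3 mg/kg in Wistar rats. Plasma and brain concentrations were followed over time after dosing.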
Series [10] has as its system Brain. In words: Drug level in brain in Wistar rat after 4 hrs. Type of series: ADME, tissue-based. The conditions noted are these: in vivo. In outline:
as §3

Series [11] concerns the target Cannabinoid receptor 1 (Rattus norvegicus, UniProt P20272). In words: Inhibition of rat CB1 receptor.
Series [12] can be described thus: Total clearance in Wistar rat at 1 mg/kg, iv. Type of series: ADME, organism-based. More on the design: dose 1 mg/kg, route intravenous. As to conditions: in vivo. In outline:
(§4)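 Wistar rats dosed once iv at 1 mg/kg or orally at 3.4 mg/kg. Plasma parameters (half-life, steady-state volume of distribution, total clearance, AUC0-∞, Tmax, Cmax) were derived from the concentration–time profiles. Absolute oral bioavailability was calculated from the po and iv AUC0-∞.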

Series [13] has as its system Liver microsomes. In words: Intrinsic clearance in rat liver microsomes. Type of series: ADME, Microsome. (In general: Microsomes from liver hold many membrane-bound enzymes, among them those of drug oxidation.)
Series [14] deals with T1, Cannabinoid receptor 2. Put plainly: Agonist activity at human CB2 receptor expressed in CHOK1 cells assessed as reversal of forskolin-evoked cAMP accumulation. It is filed as functional, cell-based, CHO-K1. Summed up:
as §1

Series [15] concerns Rattus norvegicus. In words: Antihyperalgesic activity in rat assessed as reversal of hyperalgesia at 3 mg/kg, po after 1 hr. It is filed as functional. In outline:
as §2

Series [16] can be described thus: Half life in Wistar rat at 1 mg/kg, iv. Type of series: ADME, organism-based. Set-up: dose 1 mg/kg, route intravenous. As to conditions: in vivo, read-out: beta t1/2 (converted). Summed up:
as §4

The nature of series [17]: Volume of distribution at steady state in Wistar rat at 1 mg/kg, iv. Type of series: ADME, organism-based. More on the design: dose 1 mg/kg, route intravenous. The conditions noted are these: in vivo, read-out: Vdss. In outline:
as §4

Series [18] is described as follows: AUC (0 to infinity) in Wistar rat at 1 mg/kg, iv. Type of series: ADME, organism-based. Set-up: time infinity, dose 1 mg/kg, route intravenous. The conditions noted are these: plasma. Summed up: as §4
Series [19] can be described thus: Tmax in Wistar rat at 3.4 mg/kg, po. It is filed as ADME, organism-based. More on the design: dose 3.4 mg/kg, route oral. As to conditions: in vivo. In outline:
as §4

The nature of series [20]: Cmax in Wistar rat at 3.4 mg/kg, po. Set-up: dose 3.4 mg/kg, route oral. As to conditions: in vivo. It is filed as ADME, organism-based. In outline:
as §4

Series [21] can be described thus: AUC (0 to infinity) in Wistar rat at 3.4 mg/kg, po. It is filed as ADME, organism-based. Set-up: time infinity, dose 3.4 mg/kg, route oral. As to conditions: plasma. In outline:
as §4

Series [22] is described as follows: Bioavailability in Wistar rat at 3.4 mg/kg, po. Type of series: ADME, organism-based. As to conditions: in vivo. Summed up: as §4
Series [23] concerns Liver microsomes. Put plainly: Intrinsic clearance in human liver microsomes. It is filed as ADME, Microsome.
In series [24] the target is T2, Cytochrome P450 1A2 (Homo sapiens, UniProt P05177).
T2 sequence (P05177 whole entry): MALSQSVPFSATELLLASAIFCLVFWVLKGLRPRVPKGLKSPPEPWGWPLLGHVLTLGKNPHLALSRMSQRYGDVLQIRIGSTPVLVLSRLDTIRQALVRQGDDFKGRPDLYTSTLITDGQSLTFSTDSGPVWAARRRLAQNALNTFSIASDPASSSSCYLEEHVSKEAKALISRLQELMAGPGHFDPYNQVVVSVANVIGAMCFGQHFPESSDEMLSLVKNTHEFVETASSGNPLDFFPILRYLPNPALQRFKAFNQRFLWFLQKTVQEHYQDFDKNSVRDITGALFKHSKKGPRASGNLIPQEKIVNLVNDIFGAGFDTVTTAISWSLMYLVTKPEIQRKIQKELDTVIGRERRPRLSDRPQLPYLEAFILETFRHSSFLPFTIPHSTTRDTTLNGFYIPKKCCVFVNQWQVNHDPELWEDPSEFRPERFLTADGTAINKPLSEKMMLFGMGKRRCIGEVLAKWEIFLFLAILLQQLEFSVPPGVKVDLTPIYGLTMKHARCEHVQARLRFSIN
In words: Inhibition of CYP1A2 in human liver microsomes. Type of series: ADME, Microsome.

The target in series [25] is T3, Cytochrome P450 2C8 (Homo sapiens, UniProt P10632).
T3 sequence (P10632 whole entry): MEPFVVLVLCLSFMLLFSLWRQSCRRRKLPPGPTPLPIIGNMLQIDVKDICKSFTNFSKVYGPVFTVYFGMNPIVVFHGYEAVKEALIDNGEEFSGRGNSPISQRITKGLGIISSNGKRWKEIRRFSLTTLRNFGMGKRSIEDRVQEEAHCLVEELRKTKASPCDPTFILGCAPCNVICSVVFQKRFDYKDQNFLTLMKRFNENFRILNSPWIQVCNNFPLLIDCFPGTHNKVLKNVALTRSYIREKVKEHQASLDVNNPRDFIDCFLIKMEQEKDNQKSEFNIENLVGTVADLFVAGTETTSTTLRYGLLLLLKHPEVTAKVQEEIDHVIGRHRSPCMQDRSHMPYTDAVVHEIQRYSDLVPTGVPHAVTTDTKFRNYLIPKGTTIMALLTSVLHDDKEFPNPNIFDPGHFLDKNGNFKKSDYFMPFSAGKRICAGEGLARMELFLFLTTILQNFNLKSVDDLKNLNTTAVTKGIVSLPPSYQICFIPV
Put plainly: Inhibition of CYP2C8 in human liver microsomes. It is filed as ADME, Microsome.

For series [26], the target named is Cytochrome P450 2C9 (Homo sapiens, UniProt P11712). In words: Inhibition of CYP2C9 in human liver microsomes. It is filed as ADME, Microsome.
Series [27] concerns the target Cytochrome P450 2C19 (Homo sapiens, UniProt P33261). Put plainly: Inhibition of CYP2C19 in human liver microsomes. It is filed as ADME, Microsome.
The target in series [28] is Cytochrome P450 2D6 (Homo sapiens, UniProt P10635). Put plainly: Inhibition of CYP2D6 in human liver microsomes. It is filed as ADME, Microsome.

The structures appear in SMILES notation.

Chain of Cannabinoid receptor 1 (Homo sapiens, UniProt P21554) (P21554 whole entry): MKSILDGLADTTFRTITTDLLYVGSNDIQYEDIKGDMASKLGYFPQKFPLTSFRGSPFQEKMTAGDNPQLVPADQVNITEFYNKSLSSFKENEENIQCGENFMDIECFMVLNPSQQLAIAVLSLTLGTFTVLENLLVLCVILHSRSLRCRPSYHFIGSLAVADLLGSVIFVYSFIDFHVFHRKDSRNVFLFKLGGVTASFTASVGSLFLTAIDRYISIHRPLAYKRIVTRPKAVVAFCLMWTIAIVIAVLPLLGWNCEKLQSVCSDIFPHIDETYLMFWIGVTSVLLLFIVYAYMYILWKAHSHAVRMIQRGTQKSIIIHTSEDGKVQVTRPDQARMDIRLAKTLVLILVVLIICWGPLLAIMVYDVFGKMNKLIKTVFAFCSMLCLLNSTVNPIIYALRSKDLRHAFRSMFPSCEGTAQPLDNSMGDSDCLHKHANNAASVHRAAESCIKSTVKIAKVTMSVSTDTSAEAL
T1 sequence (P34972 whole entry): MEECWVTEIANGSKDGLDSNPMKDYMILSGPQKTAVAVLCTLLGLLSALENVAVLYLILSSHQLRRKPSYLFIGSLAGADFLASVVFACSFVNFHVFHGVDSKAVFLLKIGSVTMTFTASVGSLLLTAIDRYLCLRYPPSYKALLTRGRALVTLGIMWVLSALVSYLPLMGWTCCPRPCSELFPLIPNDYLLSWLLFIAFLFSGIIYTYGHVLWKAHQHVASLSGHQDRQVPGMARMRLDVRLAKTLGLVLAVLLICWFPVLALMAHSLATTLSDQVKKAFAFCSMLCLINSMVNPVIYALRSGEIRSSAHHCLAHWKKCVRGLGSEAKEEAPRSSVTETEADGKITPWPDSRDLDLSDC
Chain of Cytochrome P450 3A4 (P08684 whole entry): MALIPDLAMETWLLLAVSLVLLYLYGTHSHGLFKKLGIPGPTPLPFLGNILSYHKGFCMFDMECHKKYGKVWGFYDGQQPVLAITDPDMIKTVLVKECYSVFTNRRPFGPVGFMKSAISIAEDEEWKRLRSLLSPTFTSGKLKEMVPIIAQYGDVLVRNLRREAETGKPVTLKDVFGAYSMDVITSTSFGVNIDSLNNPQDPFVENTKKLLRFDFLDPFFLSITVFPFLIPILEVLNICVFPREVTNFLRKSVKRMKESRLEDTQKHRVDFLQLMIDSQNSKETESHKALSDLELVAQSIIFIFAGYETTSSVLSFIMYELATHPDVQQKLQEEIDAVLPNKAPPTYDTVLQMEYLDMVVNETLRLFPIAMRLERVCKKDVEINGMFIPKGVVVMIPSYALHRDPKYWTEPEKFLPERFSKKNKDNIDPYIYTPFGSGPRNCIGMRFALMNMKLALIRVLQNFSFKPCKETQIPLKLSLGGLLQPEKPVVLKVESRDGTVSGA
Chain of Cytochrome P450 2C19 (P33261 whole entry): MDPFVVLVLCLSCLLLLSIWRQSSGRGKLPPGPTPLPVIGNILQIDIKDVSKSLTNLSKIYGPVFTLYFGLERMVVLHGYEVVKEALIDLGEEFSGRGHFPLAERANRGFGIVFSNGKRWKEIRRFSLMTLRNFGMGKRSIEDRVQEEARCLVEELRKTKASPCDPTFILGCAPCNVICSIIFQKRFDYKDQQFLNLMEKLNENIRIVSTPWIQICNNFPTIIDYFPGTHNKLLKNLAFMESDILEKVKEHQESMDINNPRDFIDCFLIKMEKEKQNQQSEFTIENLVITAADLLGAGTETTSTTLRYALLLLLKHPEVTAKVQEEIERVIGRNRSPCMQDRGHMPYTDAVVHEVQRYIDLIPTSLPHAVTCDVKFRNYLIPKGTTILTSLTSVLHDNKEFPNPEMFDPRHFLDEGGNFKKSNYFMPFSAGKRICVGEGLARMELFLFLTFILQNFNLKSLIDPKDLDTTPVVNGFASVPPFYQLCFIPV
Chain of Cannabinoid receptor 1 (Rattus norvegicus, UniProt P20272) (P20272 whole entry): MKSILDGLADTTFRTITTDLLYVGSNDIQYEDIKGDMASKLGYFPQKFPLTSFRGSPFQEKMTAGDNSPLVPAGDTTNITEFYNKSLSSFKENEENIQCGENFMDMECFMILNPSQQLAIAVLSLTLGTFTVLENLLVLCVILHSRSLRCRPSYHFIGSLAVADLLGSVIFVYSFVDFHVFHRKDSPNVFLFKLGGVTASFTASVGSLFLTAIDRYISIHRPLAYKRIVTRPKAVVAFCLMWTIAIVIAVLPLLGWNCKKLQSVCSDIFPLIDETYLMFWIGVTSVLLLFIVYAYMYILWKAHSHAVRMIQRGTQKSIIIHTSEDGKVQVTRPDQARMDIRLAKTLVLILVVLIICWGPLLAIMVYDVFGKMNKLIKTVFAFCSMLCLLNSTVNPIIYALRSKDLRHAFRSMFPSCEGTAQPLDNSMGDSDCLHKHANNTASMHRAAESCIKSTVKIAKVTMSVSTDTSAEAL
Chain of Cytochrome P450 2D6 (P10635 whole entry): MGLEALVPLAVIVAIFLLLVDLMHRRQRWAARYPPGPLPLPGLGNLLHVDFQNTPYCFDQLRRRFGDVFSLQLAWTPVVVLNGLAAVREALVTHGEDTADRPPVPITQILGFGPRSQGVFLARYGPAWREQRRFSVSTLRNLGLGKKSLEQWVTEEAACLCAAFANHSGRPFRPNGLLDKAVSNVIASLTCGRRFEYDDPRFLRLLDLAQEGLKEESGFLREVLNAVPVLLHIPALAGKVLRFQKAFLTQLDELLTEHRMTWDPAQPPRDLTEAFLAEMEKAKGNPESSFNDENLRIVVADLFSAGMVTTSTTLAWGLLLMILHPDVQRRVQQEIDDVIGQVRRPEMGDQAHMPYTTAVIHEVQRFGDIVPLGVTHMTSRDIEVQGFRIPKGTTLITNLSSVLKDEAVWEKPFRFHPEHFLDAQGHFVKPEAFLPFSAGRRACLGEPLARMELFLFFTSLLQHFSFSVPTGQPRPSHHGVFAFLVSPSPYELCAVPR
Chain of Cytochrome P450 2C9 (P11712 whole entry): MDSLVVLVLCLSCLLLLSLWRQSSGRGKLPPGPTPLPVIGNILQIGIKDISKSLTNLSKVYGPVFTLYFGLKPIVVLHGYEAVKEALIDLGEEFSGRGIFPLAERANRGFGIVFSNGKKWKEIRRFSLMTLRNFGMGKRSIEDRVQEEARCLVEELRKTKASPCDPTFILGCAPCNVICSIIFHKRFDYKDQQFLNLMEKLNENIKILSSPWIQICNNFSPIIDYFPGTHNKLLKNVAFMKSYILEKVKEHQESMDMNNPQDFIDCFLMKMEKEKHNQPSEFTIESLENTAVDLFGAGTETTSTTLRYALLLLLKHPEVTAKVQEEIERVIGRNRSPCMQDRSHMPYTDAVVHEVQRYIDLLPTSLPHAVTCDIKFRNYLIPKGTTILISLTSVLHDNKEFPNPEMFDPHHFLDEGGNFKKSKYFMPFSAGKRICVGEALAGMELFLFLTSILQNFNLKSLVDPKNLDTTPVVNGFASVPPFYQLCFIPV
Chain of Cytochrome P450 2E1 (P05181 whole entry): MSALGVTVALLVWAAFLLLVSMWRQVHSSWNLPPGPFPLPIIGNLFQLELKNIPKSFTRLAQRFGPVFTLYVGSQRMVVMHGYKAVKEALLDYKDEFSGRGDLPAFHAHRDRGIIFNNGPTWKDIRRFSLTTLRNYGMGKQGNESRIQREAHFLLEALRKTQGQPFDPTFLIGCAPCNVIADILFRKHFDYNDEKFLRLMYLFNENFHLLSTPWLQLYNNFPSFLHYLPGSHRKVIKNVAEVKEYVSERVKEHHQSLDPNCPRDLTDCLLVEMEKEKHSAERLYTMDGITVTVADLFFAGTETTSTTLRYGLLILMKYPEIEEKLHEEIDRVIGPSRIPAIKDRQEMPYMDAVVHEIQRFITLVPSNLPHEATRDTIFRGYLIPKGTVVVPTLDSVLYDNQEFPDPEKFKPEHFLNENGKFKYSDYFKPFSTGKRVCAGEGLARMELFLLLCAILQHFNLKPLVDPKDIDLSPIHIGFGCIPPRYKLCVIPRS

As a reminder, the IC50 is the midpoint of a concentration-inhibition curve. Read a high IC50 as lower potency. On to `CCCCCNc1ccc(C(=O)c2cccc3ccccc23)c2ccccc12`, for which the figures for the IC50 in series [1] and in series [2] were 25 nM and 120 nM, respectively.
As for `O=C(c1cccc2ccccc12)c1ccc(OCCc2ccccc2)c2ccccc12`, the IC50 was 930 nM in series [1] and 2000 nM in series [2].
For `CCCCCCOc1ccc(C(=O)c2cccc3ccccc23)c2ccccc12` the same measures were 160 nM and 660 nM.
Usually Emax stands for the size of the effect at its maximum, as opposed to the concentration needed. Turning to `CCCCCCC(C)(C)c1ccc([C@@H]2C[C@H](O)CC[C@H]2CCCO)c(O)c1` [CP-55940], the Emax in series [3] came out at 100%. The D50 in [4] is 0.08 mg/kg.
As for `CCCCOc1ccc(C(=O)c2cccc3ccccc23)c2ccccc12`, the half-maximal inhibitory concentration (IC50) in series [1] was 48 nM; in series [2] it was 85 nM.
On the same counts, the results for `CCCOc1ccc(C(=O)c2cccc3ccccc23)c2ccccc12` are 300 nM and 90 nM.
Broadly, the logP is a log measure of how a compound divides between an organic and an aqueous phase. In general, Cmax refers to the maximum level reached in the sampled fluid or tissue. By clearance is commonly meant a measure of how efficiently the substance is removed, as volume per time. A lower clearance goes with a low capacity for elimination. In general, EC50 refers to the concentration needed to bring the measured effect to its halfway point. By AUC(0-inf) is commonly meant total exposure, with the tail of the curve extrapolated. Higher therefore signals more exposure. Usually Tmax stands for the time at which the peak concentration occurs. Broadly, the bioavailability is dose-corrected exposure relative to a reference, in per cent. With `CCCCCOc1ccc(C(=O)c2cccc3ccccc23)c2ccccc12`, the IC50 was over 200000 nM in [5]; over 200000 nM in series [6]; 22 nM in [11]; 98 nM in [2]; over 200000 nM in series [24]; over 200000 nM in series [25]. In addition, the half-maximal inhibitory concentration (IC50) in series [26] was 80800 nM; in series [27] it was over 200000 nM; in [28], over 200000 nM. Also, the fraction unbound in [7] was under 0.01. Further, in [8], the logP is 6.85. The Cmax in series [9] amounted to 1130 nM; in [20], 1600 nM. Further, the Drug uptake in [10] came to 0.24 µmol/kg. Moreover, in series [3], the Emax was 88.4%. The compound further gave a clearance in series [12] of 8 mL/min/kg. In addition, the CL in series [13] and in series [23] was under 5 µL/min throughout. The EC50 in series [14] was 27.9 nM. Also, the Activity in series [15] was found to be 90%. For the same compound, the half-life in series [16] was 64.6 h. Further, in [4], the D50 came to 0.17 mg/kg. In addition, the Vd in series [17] came out at 9.6 L/kg. The values for the AUC(0-inf) in [18] and in [21] were 5.72 µM·h and 8.39 µM·h, respectively. In [19], the Tmax is 1 h. Besides, in [22], the bioavailability came out at 43%.
With `Cc1c(C(=O)c2cccc3ccccc23)c2cccc3c2n1[C@H](CN1CCOCC1)CO3` [WIN-552122], the maximum response (Emax) in [3] is 96.9%. For the same compound, in series [4], the D50 was found to be 0.52 mg/kg.
